From ChEMBL document CHEMBL4270594, “Design, synthesis and pharmacological evaluation of new 3-(1H-benzimidazol-2-yl)quinolin-2(1H)-one derivatives as potential antitumor agents” (Eur J Med Chem, 2018)
Activity calls are given as the source filed them. The rule behind the calls is not given here.

Experiments:
HepG2 [1] = assay: Induction of apoptosis in human HepG2 cells assessed as necrotic cells at 8 uM after 24 hrs by Annexin V-FITC/ propidium iodide staining based flow cytometry (reference value: 0.28%); format: functional
HepG2 [2] = assay: Induction of ROS in human HepG2 cells at 6 to 10 uM by DCFH-DA staining based fluorescence microscopic method; format: functional, cell-based
HepG2 [3] = assay: Upregulation of p53 protein expression in human HepG2 cells at 8 uM after 12 hrs by Western blot analysis; format: functional, cell-based
HepG2 [4] = assay: Induction of apoptosis in human HepG2 cells assessed as early apoptotic cells at 6 uM after 24 hrs by Annexin V-FITC/ propidium iodide staining based flow cytometry (reference value: 6.5%); format: functional
HepG2 [5] = assay: Downregulation of CDC25C protein expression in human HepG2 cells at 6 to 10 uM after 12 hrs by Western blot analysis; format: functional, cell-based
HepG2 [6] = assay: Upregulation of p53 protein expression in human HepG2 cells at 6 to 10 uM after 12 hrs by Western blot analysis; format: functional, cell-based
Outline: (§1)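 HepG2 cell lysates after compound treatment analyzed by western blot for the target protein, compared with untreated negative control.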

HepG2 [7] = assay: Induction of ROS in human HepG2 cells at 6 to 10 uM by DAPI staining based fluorescence microscopic method; format: functional, cell-based
HepG2 [8] = assay: Downregulation of Bcl2 protein expression in human HepG2 cells at 6 to 10 uM after 12 hrs by Western blot analysis; format: functional, cell-based
HepG2 [9] = assay: Induction of apoptosis in human HepG2 cells assessed as late apoptotic cells at 10 uM after 24 hrs by Annexin V-FITC/ propidium iodide staining based flow cytometry (reference value: 1.91%); format: functional
HepG2 [10] = assay: Cell cycle arrest in human HepG2 cells assessed as accumulation at G2-phase at 6 uM after 48 hrs by propidium iodide staining based flow cytometry (reference value: 19.04%); format: functional
HepG2 [11] = assay: Cell cycle arrest in human HepG2 cells assessed as accumulation at S-phase at 6 uM after 48 hrs by propidium iodide staining based flow cytometry (reference value: 30.49%); format: functional
HepG2 [12] = assay: Induction of apoptosis in human HepG2 cells assessed as early apoptotic cells at 10 uM after 24 hrs by Annexin V-FITC/ propidium iodide staining based flow cytometry (reference value: 6.5%); format: functional
HepG2 [13] = assay: Induction of apoptosis in human HepG2 cells assessed as late apoptotic cells at 6 uM after 24 hrs by Annexin V-FITC/ propidium iodide staining based flow cytometry (reference value: 1.91%); format: functional
HepG2 [14] = assay: Cell cycle arrest in human HepG2 cells assessed as accumulation at G2/M phase after 48 hrs by propidium iodide staining based flow cytometry; format: functional
HepG2 [15] = assay: Upregulation of p21 protein expression in human HepG2 cells at 6 to 10 uM after 12 hrs by Western blot analysis; format: functional, cell-based; outline: as §1
HepG2 [16] = assay: Induction of intracellular calcium level in human HepG2 cells at 6 to 10 uM after 24 hrs by Fluo3-AM staining based fluorescence microscopic method; format: functional, cell-based
HepG2 [17] = assay: Cell cycle arrest in human HepG2 cells assessed as accumulation at G1-phase at 10 uM after 48 hrs by propidium iodide staining based flow cytometry (reference value: 50.47%); format: functional
HepG2 [18] = assay: Cell cycle arrest in human HepG2 cells assessed as accumulation at G2-phase at 10 uM after 48 hrs by propidium iodide staining based flow cytometry (reference value: 19.04%); format: functional
HepG2 [19] = assay: Induction of apoptosis in human HepG2 cells assessed as pycnosis at 6 to 10 uM after 12 hrs by acridine orange/ethidium bromide staining based fluorescence microscopic method; format: functional, cell-based
Outline: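 HepG2 cells stained with acridine orange/ethidium bromide and examined by fluorescence microscopy; nuclei scored as yellow/green or orange, with pycnosis, membrane blebbing and cell budding taken as apoptotic morphology.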

HepG2 [20] = assay: Cell cycle arrest in human HepG2 cells assessed as accumulation at G1-phase at 6 uM after 48 hrs by propidium iodide staining based flow cytometry (reference value: 50.47%); format: functional
HepG2 [21] = assay: Downregulation of CDK1 protein expression in human HepG2 cells at 6 to 10 uM after 12 hrs by Western blot analysis; format: functional, cell-based
Mus musculus [22] = assay: Upregulation of APAF-1 protein expression in tumor tissues of Balb/c nude mouse xenografted with human NCI-H460 cells at 25 to 50 mg/kg, ip bid for 13 days measured on day 14 by Western blot analysis; format: functional, organism-based
BEL-7404 tumor cell line [23] = assay: Cell cycle arrest in human Bel7404 cells assessed as accumulation at G2-phase at 9 uM after 48 hrs by propidium iodide staining based flow cytometry (reference value: 18.84%); format: functional
Mus musculus [24] = assay: Downregulation of caspase-9 protein expression in tumor tissues of Balb/c nude mouse xenografted with human Bel7404 cells at 25 to 50 mg/kg, ip bid for 20 days measured on day 21 by Western blot analysis; format: functional, organism-based
Mus musculus [25] = assay: Toxicity in Balb/c nude mouse xenografted with human Bel7404 cells assessed as change in body weight at 25 to 50 mg/kg, ip bid for 20 days; format: organism-based; details: in vivo, 480 h
Mus musculus [26] = assay: Downregulation of PARP protein expression in tumor tissues of Balb/c nude mouse xenografted with human Bel7404 cells at 25 to 50 mg/kg, ip bid for 20 days measured on day 21 by Western blot analysis; format: functional, organism-based
BEL-7404 tumor cell line [27] = assay: Cell cycle arrest in human Bel7404 cells assessed as accumulation at S-phase at 9 uM after 48 hrs by propidium iodide staining based flow cytometry (reference value: 22%); format: functional
BEL-7404 tumor cell line [28] = assay: Cell cycle arrest in human Bel7404 cells assessed as accumulation at G1-phase at 9 uM after 48 hrs by propidium iodide staining based flow cytometry (reference value: 59.16%); format: functional

## O=c1[nH]c2ccccc2cc1-c1nc2cc(Cl)ccc2[nH]1
HepG2 [1]
  Activity: 0.32%
HepG2 [2]
  Activity: Active
HepG2 [3]
  Activity: Active
HepG2 [4]
  Activity: 20.22%
HepG2 [5]
  Activity: Active
HepG2 [6]
  Activity: Active
HepG2 [7]
  Activity: Active
HepG2 [8]
  Activity: Active
HepG2 [9]
  Activity: 16.68%
HepG2 [10]
  Activity: 39%
HepG2 [11]
  Activity: 29.48%
HepG2 [12]
  Activity: 45.57%
HepG2 [13]
  Activity: 10.4%
HepG2 [14]
  Activity: Dose-dependent effect
HepG2 [15]
  Activity: Active
HepG2 [16]
  Activity: Active
HepG2 [17]
  Activity: 23.66%
HepG2 [18]
  Activity: 49.1%
HepG2 [19]
  Activity: Active
HepG2 [20]
  Activity: 41.52%
HepG2 [21]
  Activity: Active
Mus musculus [22]
  Activity: Active

## O=c1[nH]c2cc3c(cc2cc1-c1nc2cc(Cl)ccc2[nH]1)OCO3
BEL-7404 tumor cell line [23]
  Activity: 30.58%
Mus musculus [24]
  Activity: Active
Mus musculus [25]
  Activity: Non-Toxic
Mus musculus [26]
  Activity: Active
BEL-7404 tumor cell line [27]
  Activity: 23.66%
BEL-7404 tumor cell line [28]
  Activity: 45.76%
